Assay outcomes (PubChem BioAssay)
OX1R antag-1: OX1R (HCRTR1) antagonists, primary screen, fluorescence, CHO/OX1R cells, Fluo-8 calcium, orexin A | 0.43% of 330,000 active | AID 434989, 2010 | inhibition, % at 5 µM | Fluo-8 calcium fluorescence | Orexin/Hypocretin receptor type 1 (Homo sapiens), O43613;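 active = inhibition above its plate's threshold, mean inhibition of all tested compounds on the plate plus 3 SD, cut at about 37% in these data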
Target sequence (O43613 whole entry, looked up): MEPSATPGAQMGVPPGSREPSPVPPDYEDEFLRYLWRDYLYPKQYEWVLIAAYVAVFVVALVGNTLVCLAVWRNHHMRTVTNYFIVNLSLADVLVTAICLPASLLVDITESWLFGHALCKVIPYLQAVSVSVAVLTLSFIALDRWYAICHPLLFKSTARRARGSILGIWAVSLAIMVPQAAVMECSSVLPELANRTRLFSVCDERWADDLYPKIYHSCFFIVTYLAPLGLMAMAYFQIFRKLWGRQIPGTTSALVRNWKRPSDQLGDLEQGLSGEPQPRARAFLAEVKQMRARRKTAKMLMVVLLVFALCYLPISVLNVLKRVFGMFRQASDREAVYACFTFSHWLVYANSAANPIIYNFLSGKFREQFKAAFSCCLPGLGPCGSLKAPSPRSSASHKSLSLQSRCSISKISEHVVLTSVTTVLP
CHO-K1 Ca ag: counter-screen for M1 agonists: effect in parental CHO-K1 cells; AID 602248, 2012; 0.48% of 360,000 active; activation, % at 3 µM; Fluo-8 calcium fluorescence; scaled to maximal ATP response, vehicle zero; in the data active = activation above about 15%;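 also: untransfected CHO-K1 host cells lacking M1 receptor as counterscreen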
CHO-K1 Ca antag: counter-screen for M1 antagonists: effect in parental CHO-K1 cells; inhibition, % at 3 µM; ATP-induced calcium, Fluo-8 fluorescence; 0.6% of 360,000 active; AID 602250;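 active = inhibition above a per-plate cutoff, the plate's mean sample inhibition plus 3 SD, cut at about 24% in these data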
M1 PAM parental: nonselective calcium activators in parental CHO-K1 cells, primary screen, counter-screen for M1 PAM project, cell-based, Fluo-8 calcium fluorescence, full deck, 1536-well. ATP EC20; 0% at ATP EC20, 100% at ATP max. activation, % at 3 µM. 0.02% of 360,000 active. AID 602247, 2012;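 active = activation above the run cutoff, the mean activation of all test compounds plus 3 SD, cut at about 40% in these data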;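 also: peak over basal fluorescence ratio in a 140 s read after ATP addition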
CHO parental Ca: ATP-evoked calcium signal inhibitors, parental CHO, primary screen, counter-screen for OX1R antagonist project, cell-based, fluorescence, Fluo-8 calcium dye; parental CHO-K1, ATP-induced calcium, Fluo-8 fluorescence; inhibition, % at 5.6 µM; 0.63% of 330,000 active;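 active = inhibition above that plate's mean sample inhibition plus 3 SD, cut at about 26% in these data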
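test system = CHO parental line | reagent = ATP stimulus | measured by = intracellular calcium via Fluo-8 no-wash fluorescent dye | control set = ATP and no-ATP DMSO wells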
OX1R antag-2: antagonists of human orexin 1 receptor (OX1R) | 1.8% of 330,000 active | Orexin/Hypocretin receptor type 1 (Homo sapiens), O43613 | inhibition, % at 6.6 µM | OX1R-expressing cells, FRET antagonist read-out; in the data active = inhibition mostly above about 38%, no sharp cut-off; inactive = mostly below about 40%
Large screens that a line does not name were inactive. The list is not random: actives were taken first. Their share in the collection is about 2.9%.

O=[N+]([O-])c1ccc(NCCNCCOc2nonc2-c2ccccc2)c([N+](=O)[O-])c1	OX1R antag-2 43.3
Cc1ccc(S(=O)(=O)NN2C(=O)c3ccccc3NC2c2ccccn2)cc1 (stereo unspecified)	none
C/C(CCC(=O)O)=N/Nc1ccc([N+](=O)[O-])cc1[N+](=O)[O-]	OX1R antag-2 63
CCc1nnc2n1N=C(c1ccc([N+](=O)[O-])cc1)CS2	OX1R antag-2 56
O=c1ccnc(Nc2ccc([N+](=O)[O-])cc2)[nH]1	none
COc1cccc(NC(=O)Cc2c(O)c3ccccc3[nH]c2=O)c1	CHO-K1 Ca antag 25
CCCN1CCC(NC(=S)Nc2ccc(S(N)(=O)=O)cc2)CC1	none
CC(=O)N(C1=C(O)c2ccccc2C(=O)C1=O)C1CCCCC1	OX1R antag-2 36
C=CCOc1ccccc1CN1CCCN(C)CC1	none
C=CCn1c(COc2ccc(CC)cc2)nnc1SC/C(O)=C(\C#N)c1nc2ccccc2[nH]1	CHO-K1 Ca antag 25.9
O=C(NCCN1C(=O)S/C(=C\c2ccc(OC(F)F)cc2)C1=O)[C@@H]1CCCN1C(=O)c1cccs1	CHO-K1 Ca ag 21
CCN(CC1COc2ccccc2O1)C(=O)c1ccc(Cl)c(S(=O)(=O)N2CC(C)OC(C)C2)c1 (stereo unspecified)	OX1R antag-2 49.8
Cc1ccc(C)c(NC(=O)COC(=O)c2c(C)nn(-c3ccccc3)c2C)c1	none
COc1ccc(NC(=O)c2cc(C3CCCCN3C(=O)OCCF)on2)c(C)c1 (stereo unspecified)	none (no result: OX1R antag-1, CHO parental Ca, OX1R antag-2)
CCc1nnc2n1N=C(c1ccc(OC)cc1)CS2	none
O=C(Cn1cnc2ccccc21)N/N=C/c1ccccc1	CHO-K1 Ca ag 17
O=C(O)Cc1ccc(NC(=O)c2cccc(NC(=O)c3ccco3)c2)cc1	CHO-K1 Ca antag 28
O=C(COC(=O)/C=C/c1ccc(Cl)c(Cl)c1)NC1CCS(=O)(=O)C1 (stereo unspecified)	CHO-K1 Ca ag 16
CC(=O)Nc1cc(-c2ccccc2N(C)C)cn2c(-c3ccc(S(C)(=O)=O)cc3)cnc12	none (no result: OX1R antag-1, CHO parental Ca, OX1R antag-2)
CC(C(=O)NC(C)(C)C)N(Cc1cccs1)C(=O)CCN1CCc2ccccc21 (stereo unspecified)	CHO-K1 Ca ag 22.5
CCN(C(=O)CN1C(=O)S/C(=C\c2ccc(F)cc2)C1=O)C1CCS(=O)(=O)C1 (stereo unspecified)	OX1R antag-2 41
COC(=O)c1cc(S(=O)(=O)N2CCN(c3ccc(F)cc3)CC2)cn1C	CHO-K1 Ca ag 19.9
CC1(C)OC(=O)N(CCc2ccccc2)C1(C)O (stereo unspecified)	none
O=C(NCc1ccc(Cl)nc1)c1csc(COCCO)n1	none (no result: OX1R antag-1, CHO parental Ca, OX1R antag-2)
COc1ccc(C(=O)c2c(C(F)(F)F)oc3c2C(=O)c2ccccc2C3=O)cc1OC	none
COc1ccccc1CNS(=O)(=O)c1ccc2c(c1)CC(C)N2C(=O)C1CC1 (stereo unspecified)	none
Cc1n[nH]c(=S)n(/N=C/c2cccc([N+](=O)[O-])c2)c1=O	none
Cc1ccc(/C=N/NC(=O)c2ccc3ccccc3c2)s1	CHO-K1 Ca antag 25
COc1ccc2c(CC(=O)NNC(=O)c3cccs3)coc2c1	none (no result: OX1R antag-1, CHO parental Ca, OX1R antag-2)
CC1=C(C(=O)OC2CCCC2)C(c2coc3ccccc3c2=O)C2=C(CC(C)(C)CC2=O)N1 (stereo unspecified)	none
COc1ccc(NC(=O)C[C@H]2C(=O)N(Cc3ccccc3)C[C@@H]2CSC)cc1	none (no result: OX1R antag-1, CHO parental Ca, OX1R antag-2)
CN1C(=O)c2cccc(N(C)C)c2C1=O	none
Cc1ccc2nc(NC(=O)c3ccco3)sc2c1	none
C[C@@H]1NC(=O)[C@H](CCC(N)=O)NC(=O)c2cc([N+](=O)[O-])cc(I)c2NCCC[C@@H](C(N)=O)NC1=O	OX1R antag-2 60.9
CCn1c(CNC(=O)c2ccccc2F)cc2cc(C)ccc21	CHO-K1 Ca antag 31 (no result: OX1R antag-1, CHO parental Ca, OX1R antag-2)
O=C(Nc1ccccc1C(=O)O)c1cc(S(=O)(=O)Nc2cccc(F)c2)ccc1Cl	none
